# Article PMC2973230 (Biochemical Journal, 2010)
# How the values were obtained:
# [1] = target: T1, OgOGA (Oceanicola granulosus OGA) (Oceanicola granulosus, UniProt Q2CEE3); assay: Enzymatic deglycosylation of glycopeptide monitored by LC-MS; type: biochemical; settings: detected by LC-MS; 785 Da to 582 Da
# Summary of the method: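 OgOGA expressed in E. coli as a GST fusion from a gene cloned from genomic DNA, then purified by affinity, anion-exchange and size-exclusion chromatography. Glycopeptide loss of GlcNAc followed by LC–MS: reversed-phase C18 HPLC with diode-array UV detection, coupled to a high-resolution TOF mass spectrometer.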
# [2] = target: T1, OgOGA (Oceanicola granulosus OGA); assay: Inhibition of OgOGA by OGA inhibitors, 4MU-GlcNAc substrate; type: biochemical
# Summary of the method: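 OgOGA was a GST fusion expressed in E. coli and purified by affinity, anion-exchange and size-exclusion steps. Activity was measured in 25 mM Tris/HCl pH 7.5 with 0.1 mg/ml BSA and 2% DMSO at 37 °C. 4MU-GlcNAc was used at its Km for 20 min, with fluorescence read at ex 360/em 460 nm. Run in triplicate.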
# T1 sequence (Q2CEE3 whole entry, the tested form may be a part): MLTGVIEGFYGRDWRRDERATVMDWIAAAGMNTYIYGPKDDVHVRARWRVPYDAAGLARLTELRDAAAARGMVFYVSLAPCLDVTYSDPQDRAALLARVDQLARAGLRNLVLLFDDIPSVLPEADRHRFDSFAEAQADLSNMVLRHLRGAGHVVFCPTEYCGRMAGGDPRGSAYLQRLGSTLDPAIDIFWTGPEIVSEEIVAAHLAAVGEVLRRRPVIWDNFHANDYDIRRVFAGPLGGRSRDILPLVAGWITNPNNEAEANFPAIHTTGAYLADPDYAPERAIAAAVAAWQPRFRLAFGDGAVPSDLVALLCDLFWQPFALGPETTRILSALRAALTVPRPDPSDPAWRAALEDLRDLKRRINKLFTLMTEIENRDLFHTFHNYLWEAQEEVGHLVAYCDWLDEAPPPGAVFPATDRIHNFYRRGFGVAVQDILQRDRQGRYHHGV
Deglycosylation of glycopeptide by OgOGA [1],IC50 [2] [µM],Molecule
quantitatively deglycosylate,–,Ac-VAHS(-β-O-GlcNAc)GA-NH2
–,11,"CC(=O)N[C@H]1/C(=N/OC(=O)Nc2ccccc2)O[C@H](CO)[C@@H](O)[C@@H]1O [PUGNAc, O-(2-acetamido-2-deoxy-D-glucopyranosylidene)amino-N-phenylcarbamate]"
